# IDE cell inh: inhibitors of human insulin-degrading enzyme in cells. P14735. HEK cells, FAbetaB cleavage, fluorescence polarization. inhibition, % at 5.59 µM. actives 0.41% (n = 320,000);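 active means percent inhibition above the average of all tested compounds plus 3 SD, set per screening campaign, cut at about 16% in these data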;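 further: IDE supplied by intact live HEK cells; FP after avidin binding of uncleaved biotin substrate so inhibition keeps polarization high; 0% = DMSO wells and 100% = 60 µM reference IDE inhibitor Ii1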
# IDE act: boosts human insulin-degrading enzyme activity in HEK cells; P14735; FAbeta-B cleavage, fluorescence polarization; 0% vehicle, 100% cell-free pure enzyme wells; activation, % at 5.96 µM; actives 0.073% (n = 340,000);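 active means activation above the mean of all tested compounds plus 3 SD, set per screening campaign, cut at about 17% in these data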
# HNF4A DNA FP: change in binding of human HNF4 alpha to DNA | AID 1224865 | activity change, % at 10 µM | HNF4a-FITC DNA binding, fluorescence polarization, 1 h | actives 0.3% (n = 360,000) | P41235; in the data active means activity change above about 30%, passing the limit was not always enough
# CSN inh: blocks human CSN-mediated cullin deneddylation; Q92905; Purified CSN, SCF-Nedd8-OG deneddylation, fluorescence polarization; inhibition, % at 12.5 µM; actives 0.38% (n = 360,000); AID 651999;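 active means pattern-corrected inhibition above about 35%, with an unprinted fluorescence ratio check between 0.5 and 1.5, limit read from the data, passing the limit was not always enough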;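 further: 0% = enzyme with substrate and 100% = substrate without enzyme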
# Target sequence (Q92905 whole entry, looked up, one chain of several): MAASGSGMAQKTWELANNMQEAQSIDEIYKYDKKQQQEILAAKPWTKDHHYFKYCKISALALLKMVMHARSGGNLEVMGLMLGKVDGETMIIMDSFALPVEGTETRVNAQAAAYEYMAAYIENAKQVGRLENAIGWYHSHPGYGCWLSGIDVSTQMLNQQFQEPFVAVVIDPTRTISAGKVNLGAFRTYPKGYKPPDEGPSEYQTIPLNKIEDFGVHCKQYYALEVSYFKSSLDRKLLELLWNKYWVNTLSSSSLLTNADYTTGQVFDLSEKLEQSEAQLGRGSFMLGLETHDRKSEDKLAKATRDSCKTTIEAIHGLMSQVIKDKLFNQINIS
#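 Schedule: reaction 90 min, room temperature / Assay system: HEK293T-derived human Csn5 enzyme / Input: Csn5 at 0.24 nM final / Measure: inhibition of Csn5 cleavage, % / Control set: substrate-only high control, full reaction low control / Technique: fluorescence polarization of the substrate / Buffer or medium: Tris/NaCl/DTT buffer, pH 7.5 / Reagent: SCFSkp2-Nedd8OG substrate at 10 nM final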
# TPT1 inh: C. albicans TPT1 enzyme inhibition | recombinant caTPT1, FP RNA substrate dephosphorylation | inhibition, % at 5 µM | actives 0.81% (n = 300,000) | AID 1962;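 active means inhibition above the mean of all tested compounds plus 3 SD, set per screening campaign, cut at about 24% in these data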;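 further: plate controls were DMSO alone for no effect and ferristatin control at 100 nM for full effect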
# Rpn11 inh: Rpn11 (human) deubiquitinase inhibition | O00487 | human 26S proteasome, Ub4-pepOG fluorescence polarization; 20S core pre-blocked with epoxomicin | inhibition, % at 20 µM | actives 0.59% (n = 360,000);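 active means inhibition at 20 µM, scaled to each plate's controls, above about 33%, limit read from the data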
# Target sequence (O00487 whole entry, looked up): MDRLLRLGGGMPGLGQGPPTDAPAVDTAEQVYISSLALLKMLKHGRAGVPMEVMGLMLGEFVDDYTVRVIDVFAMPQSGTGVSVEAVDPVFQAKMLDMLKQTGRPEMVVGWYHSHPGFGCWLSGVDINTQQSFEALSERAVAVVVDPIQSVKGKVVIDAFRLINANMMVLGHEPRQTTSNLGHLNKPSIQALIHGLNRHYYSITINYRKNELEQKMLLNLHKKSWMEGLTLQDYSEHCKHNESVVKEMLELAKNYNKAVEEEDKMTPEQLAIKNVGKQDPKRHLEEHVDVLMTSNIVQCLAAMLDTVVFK
# IDE cell inh cf: confirmation of human insulin-degrading enzyme inhibitors in cells; inhibition, % at 5.59 µM; AID 435028; shares compounds with IDE cell inh; HEK cells, FAbetaB cleavage, fluorescence polarization; actives 51% (n = 1,200);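 active means mean inhibition across triplicate wells above the cutoff set by the earlier primary insulin-degrading enzyme screen, cut at about 16% in these data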;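 further: 0% = DMSO wells and 100% = 60 µM reference IDE inhibitor Ii1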
# HEK293 tox: counter-screen for IDE inhibitors: cytotoxicity in HEK cells. shares compounds with IDE cell inh. HEK293 cytotoxicity, ATP luminescence. inhibition, % at 5.59 µM. actives 28% (n = 1,200). AID 449730; in the data active means inhibition above about 22%;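 further: 0% = vehicle wells and 100% = reference cytotoxic drug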
# * hit, by the source's call; . = not tested or not shown. The list is not random: actives were taken first. Their share in the collection is about 1.7%.
SMILES,IDE cell inh,IDE act,HNF4A DNA FP,CSN inh,TPT1 inh,Rpn11 inh,IDE cell inh cf,HEK293 tox
CC(=O)c1ccc(N2CCN(C(=O)/C=C/c3ccc(S(=O)(=O)NCc4ccco4)cc3)CC2)cc1,21*,-14,-3,2,1,8,0,49*
COc1cccc(NC(=O)N2CCN(c3cccc(C)c3C)CC2)c1,16*,-1,-2,-1,-3,-2,4,14
COc1cccc(C(=O)Nc2cccc(-c3nnc(-c4ccccc4)o3)c2)c1,17*,-12,8,1,0,0,1,21
Cc1cccn2c(=O)c3cc(C(=O)NCCN4CCOCC4)n(C)c3nc12,2,1,1,5,-1,-1,.,.
COc1cccc(NC(=O)N2CCN(c3nc(-c4cccc(OC)c4)cs3)CC2)c1,19*,-28,-1,0,0,11,10,30*
COc1cccc(C(=O)Nc2nc(-c3ccc(S(=O)(=O)N4CCOCC4)cc3)cs2)c1,40*,-20,-3,-4,-2,-1,16,58*
Cc1cccc(C=Nc2ccc3c4c(cccc24)CC3)c1O,33*,-1,9,3,10,40,9,3
CC1=NOC(=O)/C1=C/c1ccc(O)c(Cl)c1,-2,-2,3,1,3,-2,.,.
O=S1(=O)C=C[C@H](COCc2ccccc2)N1,.,.,-2,1,.,4,.,.
Cc1noc(C)c1-c1ccc(C(=O)Nc2ccc(C(C)C)cc2)c2occc12,.,.,0,0,.,3,.,.
CCNC(=O)C1CCCN(Cc2cc(-c3ccccc3)on2)CC1 (stereo not given),.,.,-1,-2,.,-5,.,.
CC1=CC(C)(C)Nc2ccc(OC(=O)CCN3C(=O)c4ccccc4C3=O)cc21,17*,-3,-3,-12,-4,-3,38*,127*
O=Cc1ccc(-c2ccccc2C(=O)O)o1,4,1,-4,-6,-4,-10,.,.
O=C(Nc1ccccc1)Nc1ccc(F)cc1F,6,0,-3,1,1,-8,.,.
COc1ccc(OCc2cc(C(=O)N3CCSCC3)no2)c(Cl)c1,18*,-15,2,-1,-4,-17,11,12
COc1ccc(Cl)cc1NC(=O)C1CCCN(c2cc(C)nc3ncnn23)C1 (stereo not given),16*,-27,4,-2,-1,-5,13,9
CC(=O)Oc1ccc(N2C(=O)c3cccc4c([N+](=O)[O-])ccc(c34)C2=O)cc1,18*,-4,-11,-4,6,-11,13,68*
CCCN(CC1CC1)C(=S)Nc1ccc(C(C)=O)cc1,-1,2,1,-4,0,-2,.,.
NS(=O)(=O)c1ccc(NC(=S)N2CCC(Cc3ccccc3)CC2)cc1,1,1,0,1,0,1,.,.
Cc1ccc(S(=O)(=O)CC(=O)N2CCN(c3ccc([N+](=O)[O-])cc3)CC2)cc1,19*,-1,6,-4,.,4,1,23*
COc1ccc(C(=O)CSc2n[nH]c(=O)n2Cc2ccco2)cc1,18*,3,3,-3,1,0,10,12
Cc1c(C(=O)Nc2ccc(-c3nnc4n3CCCCC4)cc2)oc2c1ccc1ccccc12,23*,-12,-5,-5,-2,20,13,39*
N#CC1=C(S)N=C(N)C(c2nc(-c3ccccc3)cs2)C12CCCC2 (stereo not given),20*,-10,8,13,5,26,9,6
Cc1ccc(Cn2c(=O)n(C)c(=O)c3sccc32)cc1,5,0,2,1,-3,-2,.,.
CC(=O)c1cccc(OCC(=O)N2CCN(c3ccc(C(F)(F)F)cn3)CC2)c1,22*,-19,0,7,-3,-5,19*,6
SMILES,IDE cell inh,IDE act,HNF4A DNA FP,CSN inh,TPT1 inh,Rpn11 inh,IDE cell inh cf,HEK293 tox
CSc1nnc(N2C(=O)C(O)=C(C(=O)c3ccco3)C2c2cccc(Cl)c2)s1 (stereo not given),29*,-6,-30,-5,6,-58,7,7
Cc1cc(C)c2c(=O)n(CC(=O)NCCCN3CCOCC3)sc2n1,22*,-59,0,-4,-2,2,20*,4
O=C(CCN1C(=O)/C(=C\c2ccccc2)SC1=S)N1CCCCC1,-1,4,0,1,2,17,.,.
Cc1cccc(NC(=O)CSCC(=O)Nc2ccc(S(=O)(=O)N3CCCC3)cc2)c1,0,1,3,0,0,-3,.,.
C=CC[C@H](CC(=O)N[C@H](CO)Cc1ccccc1)C(=O)N[C@H](COC(=O)[C@H](CC=C)CC(=O)OC(C)(C)C)Cc1c[nH]c2ccccc12,0,2,1,3,.,0,.,.
Cc1cccc(Nc2nc(N)c(C#N)c(CC#N)c2C#N)c1,26*,-7,-5,5,1,13,19*,13
Cc1cc(=O)oc2c(CN3CCCC3)c(O)c(Cl)cc12,-2,3,-3,-3,-8,-21,.,.
S=C(NCc1ccco1)N1CCN(c2nc(-c3ccc(Cl)cc3)cs2)CC1,22*,-14,10,8,1,8,5,20
CCOc1ccc(NC(=O)Cn2sc3nc(C)cc(C)c3c2=O)cc1,40*,-52,3,2,8,2,11,79*
COc1cccc(C(=O)Nc2ccc(-c3nnc(-c4ccco4)o3)cc2)c1,22*,-9,-2,-2,-1,4,9,23*
Cc1cc(C)c2c(=O)n(CC(=O)Nc3cccc(F)c3)sc2n1,21*,-56,0,2,-3,-5,8,113*
CCOC(=O)c1cc(NC(=O)N(CC)CC)c(C)nc1C,0,7,2,0,3,1,.,.
NC(N)=NC(N)=Nc1cccc2ccccc12,17*,8,1,-3,-5,3,-2,13
Cc1cc(O)ccc1N/C=C/c1onc(C)c1[N+](=O)[O-],-4,2,-2,1,5,4,.,.
CN1CCN(c2ncnc3c2[nH]c2ccc(F)cc23)CC1,23*,-14,-2,-2,-4,0,10,12
Cc1cc(C)c(NC(=O)CN(C)C(=O)C2CC(=O)N(c3cccc4ccccc34)C2)c(C)c1 (stereo not given),-3,0,1,-6,.,0,.,.
